In ChEMBL document CHEMBL3046785, “Antifungal activity of borrelidin produced by a Streptomyces strain isolated from soybean” (J Agric Food Chem, 2012):
≈ marks a conversion by molar mass, not a printed value.

Legend:
[1] = system: Phytophthora sojae; assay: Antifungal activity against Phytophthora sojae race 1 in germinated soybean seeds assessed as root length at 5 mg/L after 48 hr (untreated control = 4.15 +/- 0.71 cm); type: functional
[2] = system: Phytophthora sojae; assay: Antifungal activity against Phytophthora sojae race 1 in germinated soybean seeds assessed as disease control efficacy at 1 mg/L after 48 hr relative to control; type: functional
Procedure, shortened: (§1)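 Seeds (Hefeng-25) were surface-sterilised (10% NaOCl, 20 min), rinsed, and germinated at 30 °C until roots exceeded 10 mm, five per dish on wet filter paper. Roots received 2 mL of solution: 1% Tween 80 in water, or 25% WP in water (4/20/40 mg/L = 1/5/10 mg a.i./L). A 7 mm race 1 disk was placed on the roots and removed after 24 h. After 48 h at 28 °C, roots were rated 0–4 and disease index computed. Efficiency is relative to the inoculated Tween control. Three experiments.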

[3] = system: Phytophthora sojae; assay: Antifungal activity against Phytophthora sojae race 1 in germinated soybean seeds assessed as lesion length at 5 mg/L after 48 hr (untreated control = 3.34 +/- 0.64 cm); type: functional
[4] = system: Phytophthora sojae; assay: Antifungal activity against Phytophthora sojae race 44 assessed as growth inhibition at 28 degC after 7 days (beneficial crop soybean); type: functional, organism-based; details: race 44, 168 h
Procedure, shortened: (§2)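 Race-specific mycelial growth assay on carrot agar (CA) at 28 °C. Test article was dissolved in methanol, diluted with water and added to CA; a 0.2% methanol plate served as negative control. A 5 mm plug from the colony margin was centred on each plate. Colony diameters were recorded once the control was covered. Inhibition = (1 − D/Dc) × 100. EC50/EC95 came from linear regression. Run in triplicate.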

[5] = system: Phytophthora sojae; assay: Antifungal activity against Phytophthora sojae race 1 in germinated soybean seeds assessed as lesion length at 10 mg/L after 48 hr (untreated control = 3.34 +/- 0.64 cm); type: functional
[6] = system: Phytophthora sojae; assay: Antifungal activity against Phytophthora sojae race 1 in germinated soybean seeds assessed as lesion length at 1 mg/L after 48 hr (untreated control = 3.34 +/- 0.64 cm); type: functional
[7] = system: Phytophthora sojae; assay: Antifungal activity against Phytophthora sojae race 5 assessed as growth inhibition at 28 degC after 7 days (beneficial crop soybean); type: functional, organism-based; details: race 5, 168 h; procedure, shortened: as §2
[8] = system: Phytophthora sojae; assay: Antifungal activity against Phytophthora sojae race 1 in germinated soybean seeds assessed as disease control efficacy at 10 mg/L after 48 hr relative to control; type: functional; procedure, shortened: as §1
[9] = system: Phytophthora sojae; assay: Antifungal activity against Phytophthora sojae race 54 assessed as growth inhibition at 28 degC after 7 days (beneficial crop soybean); type: functional, organism-based; details: race 54, 168 h; procedure, shortened: as §2
[10] = system: Phytophthora sojae; assay: Antifungal activity against Phytophthora sojae race 1 in germinated soybean seeds assessed as disease control efficacy at 5 mg/L after 48 hr relative to control; type: functional; procedure, shortened: as §1
[11] = system: Phytophthora sojae; assay: Antifungal activity against Phytophthora sojae race 1 in germinated soybean seeds assessed as root length at 10 mg/L after 48 hr (untreated control = 4.15 +/- 0.71 cm); type: functional
[12] = system: Glycine max; assay: Phytotoxicity against germinated Glycine max (soybean) seeds at 10 mg/L; type: organism-based; details: in vivo
[13] = system: Phytophthora sojae; assay: Antifungal activity against Phytophthora sojae race 3 assessed as growth inhibition at 28 degC after 7 days (beneficial crop soybean); type: functional, organism-based; details: race 3, 168 h; procedure, shortened: as §2
[14] = system: Phytophthora sojae; assay: Antifungal activity against Phytophthora sojae race 4 assessed as growth inhibition at 28 degC after 7 days (beneficial crop soybean); type: functional, organism-based; details: race 4, 168 h; procedure, shortened: as §2
[15] = system: Phytophthora sojae; assay: Antifungal activity against Phytophthora sojae race 1 in germinated soybean seeds assessed as root length at 1 mg/L after 48 hr (untreated control = 4.15 +/- 0.71 cm); type: functional
[16] = system: Phytophthora sojae; assay: Antifungal activity against Phytophthora sojae race 9 assessed as growth inhibition at 28 degC after 7 days (beneficial crop soybean); type: functional, organism-based; details: race 9, 168 h; procedure, shortened: as §2
[17] = system: Phytophthora sojae; assay: Antifungal activity against Phytophthora sojae race 13 assessed as growth inhibition at 28 degC after 7 days (beneficial crop soybean); type: functional, organism-based; details: race 13, 168 h; procedure, shortened: as §2
[18] = system: Phytophthora sojae; assay: Antifungal activity against Phytophthora sojae race 1 assessed as growth inhibition at 28 degC after 7 days (beneficial crop soybean); type: functional, organism-based; details: race 1, 168 h; procedure, shortened: as §2
[19] = system: Phytophthora sojae; assay: Antifungal activity against Phytophthora sojae race 1 in germinated soybean seeds assessed as lesion length at 20 mg/L after 48 hr compound at 25% WP (untreated control = 3.34 +/- 0.64 cm); type: functional
[20] = system: Phytophthora sojae; assay: Antifungal activity against Phytophthora sojae race 1 in germinated soybean seeds assessed as root length at 4 mg/L after 48 hr compound at 25% WP (untreated control = 4.15 +/- 0.71 cm); type: functional
[21] = system: Phytophthora sojae; assay: Antifungal activity against Phytophthora sojae race 1 in germinated soybean seeds assessed as root length at 20 mg/L after 48 hr compound at 25% WP (untreated control = 4.15 +/- 0.71 cm); type: functional
[22] = system: Phytophthora sojae; assay: Antifungal activity against Phytophthora sojae race 1 in germinated soybean seeds assessed as root length at 40 mg/L after 48 hr compound at 25% WP (untreated control = 4.15 +/- 0.71 cm); type: functional
[23] = system: Phytophthora sojae; assay: Antifungal activity against Phytophthora sojae race 1 in germinated soybean seeds assessed as disease control efficacy at 4 mg/L after 48 hr compound at 25% WP relative to control; type: functional; procedure, shortened: as §1
[24] = system: Phytophthora sojae; assay: Antifungal activity against Phytophthora sojae race 1 in germinated soybean seeds assessed as lesion length at 4 mg/L after 48 hr compound at 25% WP (untreated control = 3.34 +/- 0.64 cm); type: functional
[25] = system: Phytophthora sojae; assay: Antifungal activity against Phytophthora sojae race 1 in germinated soybean seeds assessed as lesion length at 40 mg/L after 48 hr compound at 25% WP (untreated control = 3.34 +/- 0.64 cm); type: functional
[26] = system: Phytophthora sojae; assay: Antifungal activity against Phytophthora sojae race 1 in germinated soybean seeds assessed as disease control efficacy at 20 mg/L after 48 hr compound at 25% WP relative to control; type: functional; procedure, shortened: as §1
[27] = system: Phytophthora sojae; assay: Antifungal activity against Phytophthora sojae race 1 in germinated soybean seeds assessed as disease control efficacy at 40 mg/L after 48 hr compound at 25% WP relative to control; type: functional; procedure, shortened: as §1

C[C@@H]1C[C@H](C)C[C@H](C)[C@@H](O)CC(=O)O[C@H]([C@@H]2CCC[C@H]2C(=O)O)C/C=C/C=C(/C#N)[C@H](O)[C@@H](C)C1 [BORRELIDIN]
Activity [1]: 6.53 cm
Efficacy [2]: 56.25%
Activity [3]: 0.73 cm
EC50 [4]: 0.0047 µg/mL (≈ 0.0096 µM)
EC95 [4]: 0.018 µg/mL (≈ 0.0368 µM)
Activity [5]: 0.25 cm
Activity [6]: 1.91 cm
EC50 [7]: 0.0052 µg/mL (≈ 0.0106 µM)
EC95 [7]: 0.02 µg/mL (≈ 0.0408 µM)
Efficacy [8]: 94.72%
EC50 [9]: 0.0057 µg/mL (≈ 0.0116 µM)
EC95 [9]: 0.021 µg/mL (≈ 0.0429 µM)
Efficacy [10]: 80.76%
Activity [11]: 6.81 cm
Activity [12]: Non-toxic
EC50 [13]: 0.0051 µg/mL (≈ 0.0104 µM)
EC95 [13]: 0.021 µg/mL (≈ 0.0429 µM)
EC50 [14]: 0.0038 µg/mL (≈ 0.00776 µM)
EC95 [14]: 0.017 µg/mL (≈ 0.0347 µM)
Activity [15]: 6.24 cm
EC50 [16]: 0.0053 µg/mL (≈ 0.0108 µM)
EC95 [16]: 0.02 µg/mL (≈ 0.0408 µM)
EC50 [17]: 0.0057 µg/mL (≈ 0.0116 µM)
EC95 [17]: 0.021 µg/mL (≈ 0.0429 µM)
EC50 [18]: 0.0056 µg/mL (≈ 0.0114 µM)
EC95 [18]: 0.026 µg/mL (≈ 0.0531 µM)

COCC(=O)N(c1c(C)cccc1C)C(C)C(=O)OC (stereo unspecified) [METALAXYL]
EC50 [4]: 0.28 µg/mL (≈ 1 µM)
EC95 [4]: 12.2 µg/mL (≈ 43.9 µM)
Activity [19]: 1.34 cm
Activity [20]: 6.21 cm
EC50 [7]: 0.3 µg/mL (≈ 1.07 µM)
EC95 [7]: 11.6 µg/mL (≈ 41.5 µM)
EC50 [9]: 0.3 µg/mL (≈ 1.07 µM)
EC95 [9]: 13.3 µg/mL (≈ 47.5 µM)
Activity [21]: 6.48 cm
Activity [22]: 6.73 cm
Efficacy [23]: 45.52%
Activity [24]: 2.57 cm
Activity [25]: 0.62 cm
Efficacy [26]: 71.97%
EC50 [13]: 0.17 µg/mL (≈ 0.609 µM)
EC95 [13]: 4.63 µg/mL (≈ 16.6 µM)
EC50 [14]: 0.18 µg/mL (≈ 0.644 µM)
EC95 [14]: 8.03 µg/mL (≈ 28.7 µM)
EC50 [16]: 0.34 µg/mL (≈ 1.22 µM)
EC95 [16]: 11.8 µg/mL (≈ 42.3 µM)
EC50 [17]: 0.32 µg/mL (≈ 1.15 µM)
EC95 [17]: 7.55 µg/mL (≈ 27 µM)
Efficacy [27]: 87.7%
EC50 [18]: 0.35 µg/mL (≈ 1.25 µM)
EC95 [18]: 6.82 µg/mL (≈ 24.4 µM)
